Source: PubChem (several laboratories)
Hits are enriched below; roughly 3.4% of the tested compounds scored in any of these assays.
AHR activator: AHR activators, primary screen, cell-based, luminescence, luciferase reporter, human; activation, % at 5 µM; AID 2796, 2010; AHR-responsive luciferase reporter cells; hit rate 2.5% among 320,000; in the data active = activation above about 47%;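 note: 0% = vehicle wells and 100% = reference agonist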
A3A deaminase: APOBEC3A ssDNA deaminase inhibitors, primary screen, selectivity assay for APOBEC3G inhibitor project, biochemical, FAM/TAMRA oligo cleavage fluorescence; hit rate 0.41% among 330,000; inhibition, % at 20 µM; recombinant A3A, FAM/TAMRA ssDNA deamination fluorescence; DNA dC->dU-editing enzyme APOBEC-3A (Homo sapiens), P31941; AID 493011, 2011;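 active = at least 40% inhibition at 20 µM here, with at most 30% in a related deaminase screen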;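 note: plate controls were A3A with DMSO for no effect and wells lacking A3A enzyme for full effect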
Target sequence (P31941 whole entry, looked up): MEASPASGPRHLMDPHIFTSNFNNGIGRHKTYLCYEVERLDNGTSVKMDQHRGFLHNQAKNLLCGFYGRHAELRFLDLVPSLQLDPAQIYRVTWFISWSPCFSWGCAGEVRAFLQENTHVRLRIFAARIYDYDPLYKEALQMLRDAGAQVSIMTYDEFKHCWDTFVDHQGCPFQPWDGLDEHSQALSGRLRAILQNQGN
UCH37 DUB inh: inhibitors of human UCH37 deubiquitinase, primary screen, biochemical, Ub-AMC cleavage, fluorescence; Ubiquitin carboxyl-terminal hydrolase isozyme L5 (Homo sapiens), Q9Y5K5; purified proteasome/UCH37; inhibition, % (concentration not given with the values); hit rate 0.33% among 330,000; AID 588478, 2011;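 active = mean inhibition over replicate wells above about 20%, limit read from the data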;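 note: 0% = compound-free wells with enzyme and 100% = wells lacking proteasome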
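Schedule: 30 min plus 25 min, room temperature / Material: human UCH37 within purified proteasomes / Technique: AMC fluorescence intensity at 355/460 nm / Buffer or medium: pH 7.4 Tris-HCl (50 mM) with ovalbumin, ATP-MgCl2, DTT / Controls: wells without proteasome as full block, compound-free enzyme plus substrate as uninhibited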
A3G deaminase: APOBEC3G DNA deaminase inhibitors, primary screen, biochemical, fluorescence, single-stranded DNA substrate, uHTS; DNA dC->dU-editing enzyme APOBEC-3G (Homo sapiens), Q9HC16; recombinant A3G, ssDNA deamination FAM/TAMRA fluorescence; inhibition, % at 20 µM; hit rate 0.28% among 330,000;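 active = inhibition of at least 40% at 20 µM, with no more than 30% in the related APOBEC3A deaminase screen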;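 note: plate controls were DMSO wells with A3G for no effect and wells lacking A3G enzyme for full effect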
Target sequence (Q9HC16 whole entry, looked up): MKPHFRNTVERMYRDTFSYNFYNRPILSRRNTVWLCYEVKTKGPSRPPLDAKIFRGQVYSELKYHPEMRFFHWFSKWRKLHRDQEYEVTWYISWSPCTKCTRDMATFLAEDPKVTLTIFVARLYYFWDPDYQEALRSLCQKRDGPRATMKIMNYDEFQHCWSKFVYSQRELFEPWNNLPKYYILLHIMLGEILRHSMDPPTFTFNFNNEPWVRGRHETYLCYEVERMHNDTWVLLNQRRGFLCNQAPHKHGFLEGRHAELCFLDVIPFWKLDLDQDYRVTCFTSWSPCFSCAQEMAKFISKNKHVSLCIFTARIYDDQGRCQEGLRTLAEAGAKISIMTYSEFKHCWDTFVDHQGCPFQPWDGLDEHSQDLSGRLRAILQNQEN
PolyA inh: polyadenylation inhibitors in yeast reporter cells, primary screen, luminescence, S. cerevisiae; activity score, % at 12 µM; hit rate 0.02% among 300,000; S. cerevisiae SKY197-pL101 polyadenylation reporter, beta-gal luminescence; efflux-impaired pdr1/pdr3 knockout yeast; score 100 = 6 SD above DMSO;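 active = lowest replicate activity score at least 50, where 100 means six control SD above control mean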;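 note: yeast exposed to compound for 9 h at 30 °C; higher score means more reporter readthrough which indicates perturbed polyadenylation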
Arr AP2 block: inhibitors of beta-arrestin/AP2 binding, primary screen, biochemical, GPCR trafficking, flow cytometry. FITC-arrestin peptide / GST-AP2 beads; AP2 beta2 appendage carries R879A mutation. inhibition, % at 10 µM. hit rate 0.31% among 340,000. AID 504490, 2011;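 active = inhibition above a set limit, near 3 SD of compounds lacking own fluorescence, cut at about 54% in these data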;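 note: plate controls were DMSO wells for no effect and 5 µM unlabelled arrestin peptide for full effect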
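System: GST-AP2 R879A bound to glutathione beads, E. coli-expressed. Also added: 50 nM FITC-arrestin peptide. Schedule: compound with beads 12 min RT, then probe 1 h RT. Signal: bead flow cytometry, FITC channel. Read-out basis: percent response.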
* = called active by the depositor.

Cc1ccc(CN2CCN(/N=C/c3ccccc3)CC2)cc1 was read as AHR activator 0, A3A deaminase 2, A3G deaminase 6, PolyA inh -5 and Arr AP2 block 10.
Oc1ccc(Br)cc1-c1cc(-c2ccc(Cl)cc2)n[nH]1 was read as AHR activator 49*, A3A deaminase 8, UCH37 DUB inh -2, A3G deaminase 1, PolyA inh 21 and Arr AP2 block -12.
For CC(=NNC(=O)C12CCC(C)(C(=O)O1)C2(C)C)c1ccccc1O (stereo not drawn) the results were UCH37 DUB inh 2.
Cc1ccc(C(=O)Nc2oc(-c3ccccc3)cc2C#N)cc1 was read as AHR activator 56*, A3A deaminase -4, UCH37 DUB inh -18, A3G deaminase -6, PolyA inh -19 and Arr AP2 block 6.
`O=C(O)CCC(=NNc1ccc(S(=O)(=O)N2CCOCC2)cc1[N+](=O)[O-])c1cccs1` gave UCH37 DUB inh 20*.
Screening FC(F)(F)c1ccc(Cl)c(NC(=S)NN=Cc2ccccc2Cl)c1 returned UCH37 DUB inh 4.
`Nc1c2c(nc3sc4c(c13)CCCC4)CCCCCC2` gave AHR activator 49*, A3A deaminase -4, UCH37 DUB inh 5, A3G deaminase -8, PolyA inh -2 and Arr AP2 block 15.
For O=C(Nc1nccs1)c1cc(-c2ccncc2)nc2ccccc12 the results were AHR activator 56*, A3A deaminase 17, UCH37 DUB inh 4, A3G deaminase -4, PolyA inh -1 and Arr AP2 block 5.
`CCN(CC)CCn1c(C)nc2ccccc21` gave AHR activator 0, A3A deaminase 0, UCH37 DUB inh 0, A3G deaminase 18, PolyA inh 12 and Arr AP2 block 8.
`O=S1(=O)NC2c3ccccc3CC2O1` (stereo not drawn) gave AHR activator 20, A3A deaminase -3, UCH37 DUB inh 6, A3G deaminase 4, PolyA inh 7 and Arr AP2 block 11.
`COc1cc(CNc2ccc(N3CCCC3)cc2)cc(Cl)c1OC` gave AHR activator 5, A3A deaminase 0, UCH37 DUB inh 1, A3G deaminase 8, PolyA inh -55 and Arr AP2 block 46.
COC(=O)Nc1ccc2c(c1)OCO2 was read as AHR activator 14, A3A deaminase -3, UCH37 DUB inh 1, A3G deaminase -4, PolyA inh -20 and Arr AP2 block 7.
For CCCCNc1c(-c2ccc(SC(C)CC)cc2)nc2cnccn12 (stereo not drawn) the results were AHR activator 48*, A3A deaminase -3, UCH37 DUB inh -126, A3G deaminase -2 and Arr AP2 block 6.
`CCNC(=O)COc1cccc(C(=O)NCc2ccccc2)c1` gave AHR activator 3, A3A deaminase 2, UCH37 DUB inh 6, A3G deaminase -8, PolyA inh -10 and Arr AP2 block 0.
`O=C(O)c1ccc2c(c1)C(=O)/C(=C/c1ccccc1)C2=O` gave AHR activator 2, A3A deaminase 36, UCH37 DUB inh 22*, A3G deaminase -1, PolyA inh 12 and Arr AP2 block 3.
`CC(=NNC(=O)c1cccc2ccccc12)c1ccccn1` gave UCH37 DUB inh 3.
For CN(C)c1nc(NN=Cc2ccccc2O)nc(Nc2ccc(F)cc2)n1 the results were UCH37 DUB inh 6.
Screening COc1ccccc1C(=O)NCC(=O)NN=Cc1ccc([N+](=O)[O-])cc1 returned UCH37 DUB inh 2.
`COCCOc1ccc(C(F)(F)F)cc1NC(=O)c1ccc(C)cc1` gave AHR activator 36, A3A deaminase 1, UCH37 DUB inh 4, A3G deaminase -3, PolyA inh -17 and Arr AP2 block 22.
For COc1cccc(-c2noc(-c3cccs3)n2)c1 the results were AHR activator 48*, A3A deaminase -5, UCH37 DUB inh 1, A3G deaminase -6, PolyA inh -9 and Arr AP2 block -3.
`CC(NC(=O)CNC(=O)[C@@H]1Cc2ccccc2CN1)c1ccccc1` (stereo partly drawn) gave AHR activator 2, A3A deaminase -2, UCH37 DUB inh 1, A3G deaminase -2, PolyA inh 7 and Arr AP2 block 15.
Screening CCCOc1ccc(C2/C(=C(/O)c3ccccc3)C(=O)C(=O)N2CCCN(C)C)cc1OC (stereo not drawn) returned AHR activator 2, A3A deaminase -3, UCH37 DUB inh 4, A3G deaminase -1 and Arr AP2 block 6.
For O=C(NC(=S)Nc1nc2c(ccc3ccccc32)s1)c1cccs1 the results were AHR activator 67*, A3A deaminase 0, A3G deaminase -4, PolyA inh -13 and Arr AP2 block 0.
Screening Nc1c(N(CCC2=CCCCC2)C(=O)COc2ccc(F)cc2)c(=O)[nH]c(=O)n1Cc1ccccc1 returned AHR activator 0, A3A deaminase 0, UCH37 DUB inh 24*, A3G deaminase 2 and Arr AP2 block -2.
Screening COc1ccc(C=NNC(=O)c2ccn[nH]2)cc1COc1ccc(Cl)cc1 returned UCH37 DUB inh 0.
COc1ccccc1NC(=O)c1nc(S(=O)(=O)Cc2ccccc2)ncc1Cl was read as AHR activator 60*, A3A deaminase -3, A3G deaminase -8, PolyA inh -46 and Arr AP2 block 3.
For Cc1ccsc1C=NNC(=O)Cn1cnc2ccccc21 the results were UCH37 DUB inh 6.
`N#Cc1ccccc1NC(=O)CSc1nnc(-c2ccccc2)n1-c1ccccc1` gave AHR activator 65*, A3A deaminase -2, UCH37 DUB inh 2, A3G deaminase -7, PolyA inh -2 and Arr AP2 block -2.
Screening CCC(=O)NC1=C(Nc2ccc(N)cc2)C(=O)c2ccccc2C1=O returned AHR activator 55*, A3A deaminase 0, UCH37 DUB inh 7, A3G deaminase -4, PolyA inh 12 and Arr AP2 block 27.
